Measured values as given in ChEMBL document CHEMBL4411261, “Down-Regulation of the Androgen Receptor by G-Quadruplex Ligands Sensitizes Castration-Resistant Prostate Cancer Cells to Enzalutamide” (J Med Chem, 2018).
Activity calls are given as the source filed them. The rule behind the calls is not given here.

Legend:
[1] = test system: Quadruplex DNA; test: Stabilization of AR G-quadruplex oligonucleotide in human LNCAP cells assessed as down-regulation of KLK3 mRNA expression at IC50 after 48 hrs by RT-PCR analysis; format: cell-based
How it was run: (§1)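 Transcripts quantified by TaqMan real-time PCR with RNaseP as normalizer; relative quantity versus untreated cells by the 2−ΔΔCt method. Panel genes measured with a 92-gene cancer-mechanism TaqMan array.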

[2] = test system: Quadruplex DNA; test: Binding affinity to 5'-Biotinylated-AR1 G-quadruplex oligonucleotide (unknown origin) by SPR analysis relative to control; format: nucleic-acid assay
[3] = test system: Quadruplex DNA; test: Stabilization of AR G-quadruplex oligonucleotide in human PC3 cells assessed as down-regulation of MAX mRNA expression at IC50 after 48 hrs by RT-PCR analysis; format: cell-based
How it was run: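 PC-3 cells (RPMI-1640, 10% fetal calf serum) exposed at an equitoxic concentration. Expression of 92 cancer-mechanism genes measured on TaqMan Arrays. Change versus untreated cells computed by 2−ΔΔCt, with RNaseP as normalizer.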

[4] = test system: CWR22R; test: Effect on c-MYC mRNA expression in human 22Rv1 cells at IC50 after 48 hrs by RT-PCR analysis; format: functional, cell-based; how it was run: as §1
[5] = test system: Quadruplex DNA; test: Stabilization of AR G-quadruplex oligonucleotide in human 22Rv1 cells assessed as regulation of PTEN mRNA expression at IC50 after 48 hrs by RT-PCR analysis; format: cell-based; how it was run: as §1
[6] = test system: DU-145; test: Effect on JUN mRNA expression in human DU145 cells at IC50 after 48 hrs by RT-PCR analysis; format: functional, cell-based; how it was run: as §1
[7] = test system: Quadruplex DNA; test: Stabilization of AR G-quadruplex oligonucleotide in human 22Rv1 cells assessed as down-regulation of BCL2 mRNA expression at IC50 after 48 hrs by RT-PCR analysis; format: cell-based; how it was run: as §1
[8] = test system: CWR22R; test: Synergistic cytotoxicity against human 22Rv1 cells expressing full length androgen receptor H875Y point mutant assessed as ED50 for Enzalutamide at 0.001 to 0.1 uM after 72 hrs by MTS assay; format: functional; details: 22Rv1, 72 h, read-out: ED50 (the source's name)
How it was run: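 Cells in RPMI-1640 with 10% fetal calf serum were exposed to ligand (0.001−0.1 μM) plus enzalutamide (0.5−50 μM) at a fixed ratio, five concentrations, for 72 h at 37 °C, 5% CO2. Viability read by MTS absorbance at 490 nm after 4 h. Combination index computed at ED50 and ED75 by the Chou–Talalay method.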

[9] = Drug uptake in human PNT1A cells at 160 nM after 24 hrs by DAPI staining-based fluorescence microscopic analysis; format: ADME, cell-based; details: 0.16 µM
[10] = test system: DU-145; test: Cytotoxicity against human DU145 cells assessed as reduction in cell viability after 48 hrs by MTS assay; format: functional, cell-based; details: DU-145, 48 h
How it was run: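 Cells kept in RPMI-1640 with 10% fetal calf serum, 37 °C, 5% CO2. Seeded, after 24 h treated with 0.0001, 0.001, 0.01, 0.1, 1 and 10 μM compound (DMSO stocks freshly diluted in medium) for 48 h. MTS added 4 h, absorbance 490 nm; IC50 from curves of % viability inhibition versus DMSO-treated cells against log concentration.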

[11] = Stabilization of 5'-FAM/3'-TAMRA labelled CTATAGCGCGCTATAG dsDNA (unknown origin) assessed as change in melting temperature t1/2 at 1 uM after 16 hrs in presence of 100 mM K+ by FRET assay
How it was run: (§2)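 FRET melting: FAM/TAMRA dual-labelled oligos (0.25 μM) folded in 10 mM lithium cacodylate pH 7.4 with 100 mM KCl (95 °C 5 min, cooled 4 h); ligand added at 1 μM final, 16 h room temperature. FAM emission followed 30−95 °C at 1 °C/min; curves normalized 0 to 1, T1/2 at 0.5 fraction.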

[12] = test system: PC-3; test: Synergistic cytotoxicity against human PC3 cells assessed as ED50 for Enzalutamide at 0.001 to 0.1 uM after 72 hrs by MTS assay; details: PC-3, 72 h
[13] = test system: PC-3; test: Synergistic cytotoxicity against human PC3 cells assessed as combination index for reduction in cell viability measured at ED75 Enzalutamide at 0.001 to 0.1 uM after 72 hrs by MTS assay based Chou and Talay's plot analysis
[14] = test system: Quadruplex DNA; test: Stabilization of AR G-quadruplex oligonucleotide in human 22Rv1 cells assessed as reduction in AR mRNA expression at IC50 after 6 to 72 hrs by RT-PCR analysis; format: cell-based; details: TDE = time-dependent effect; how it was run: as §1
[15] = test system: Quadruplex DNA; test: Stabilization of AR1 G-quadruplex oligonucleotide (unknown origin) assessed as melting temperature at 16 uM after 16 hrs in presence of 100 mM K+ by CD spectra analysis (reference value: 74.9 +/- 0.3 degreeC); format: nucleic-acid assay
[16] = test system: Quadruplex DNA; test: Stabilization of AR G-quadruplex oligonucleotide in human 22Rv1 cells assessed as reduction in AR-Vs protein level by immunoblotting assay; format: cell-based
[17] = test system: Quadruplex DNA; test: Stabilization of 5'-FAM/3'-TAMRA labelled AR3 G-quadruplex oligonucleotide (unknown origin) assessed as change in melting temperature t1/2 at 1 uM after 16 hrs in presence of 100 mM K+ by FRET assay; format: nucleic-acid assay; how it was run: as §2
[18] = test system: Quadruplex DNA; test: Stabilization of AR G-quadruplex oligonucleotide in human 22Rv1 cells assessed as regulation of AKT1 mRNA expression at IC50 after 48 hrs by RT-PCR analysis; format: cell-based; how it was run: as §1
[19] = test system: Quadruplex DNA; test: Stabilization of AR G-quadruplex oligonucleotide in human 22Rv1 cells assessed as reduction in AR-VS protein level at IC50 after 48 hrs by Western immunoblot assay; format: cell-based
[20] = test system: Quadruplex DNA; test: Stabilization of AR G-quadruplex oligonucleotide in human 22Rv1 cells assessed as reduction in AR-FL protein level at IC50 after 48 hrs by Western immunoblot assay; format: cell-based
[21] = Stabilization of AGTGAGAGTGAGAGAGAGAGTGAGAGTGAGAGTGA ssDNA (unknown origin) assessed as effect on conformational change at 16 uM after 16 hrs in presence of 100 mM K+ by CD spectra analysis
How it was run: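 CD: oligos at 4 μM final in 10 mM lithium cacodylate pH 7.4, 100 mM KCl, annealed 95 °C 5 min then 4 h room temperature; duplex from equimolar strands. Ligand 16 μM final, 16 h room temperature. Spectra 230−320 nm, 5 mm cell, two scans averaged at 20 °C, buffer-subtracted; melting from spectra 20−90 °C in 5 °C steps.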

[22] = Binding affinity to 5'-Biotinylated-AGTGAGAGTGAGAGAGAGAGTGAGAGTGAGAGTGA ssDNA (unknown origin) by SPR analysis
How it was run: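 SPR on streptavidin chip; 5′-biotinylated oligo folded by heating 95 °C 5 min in 10 mM lithium cacodylate, 150 mM KCl, then immobilized at 30 nM to about 600 RU; empty reference cell. Compound 0.7−400 nM in HEPES-KCl (pH 7.4, 0.15 M KCl, 3 mM EDTA) at 40 °C, 40 μL/min, 260 s contact, 600 s dissociation; glycine pH 2.0 regeneration; steady-state affinity fit; at least two independent runs.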

RBA [2]: 100%
Drug uptake [9]: Active
ΔTm [11]: 1 °C
Tm [15]: > 90 °C
ΔTm [17]: 31 °C
Activity [21]: inactive
Kd [22]: 196 nM
Structure (SMILES): CN(C)CCCn1c(=O)c2ccc3c(=O)n(CCCN(C)C)c(=O)c4c5[nH]c6ccccc6[nH]c5c(c1=O)c2c34.Cl.Cl
Activity [1]: Active
Activity [3]: Active
Activity [4]: inactive
Activity [5]: Active
Activity [6]: inactive
Activity [7]: Active
EC50 [8]: 290 nM
IC50 [10]: 80 nM
EC50 [12]: 2180 nM
CI [13]: >1
Activity [14]: Tde
Activity [16]: Active
Activity [18]: Active
Activity [19]: Active
Activity [20]: Active
